Measured values pooled from the literature.
Each line is one published result; the experiments were not run side by side. ≈ marks a conversion by molar mass, not a printed value.

Structure (SMILES)	organism	assay	test system	setting	endpoint	result
CC(C)CN(C[C@@H](O)[C@H](Cc1ccccc1)NC(=O)O[C@H]1CO[C@H]2OCC[C@H]21)S(=O)(=O)c1ccc(B(O)O)cc1	Human immunodeficiency virus 1	viral replication, inhibitor	MT2	–	IC50	49 nM
CC[C@H](C)C[C@H](C)CCCCCCCCC(=O)N[C@H]1C[C@@H](O)[C@@H](NCCN)NC(=O)[C@@H]2[C@@H](O)CCN2C(=O)[C@H]([C@H](O)CCN)NC(=O)[C@H]([C@H](O)[C@@H](O)c2ccc(O)cc2)NC(=O)[C@@H]2C[C@@H](O)CN2C(=O)[C@H]([C@@H](C)O)NC1=O	Clavispora lusitaniae	microbial growth, broth dilution	MY1396	–	MIC	0.25 µg/mL (≈ 0.229 µM)
CC(C)CN(C[C@@H](O)[C@H](Cc1ccccc1)NC(=O)O[C@H]1CO[C@H]2OCC[C@H]21)S(=O)(=O)c1ccc(N)cc1	Human immunodeficiency virus 1	viral replication	T-lymphoid	–	IC50	1.6 nM
COC(=O)c1cc(-c2ccc(NC(=O)Nc3ccc(Cl)c(Cl)c3)cc2)on1	Mycolicibacterium fortuitum	microbial growth, broth dilution	ATCC6841	48 h	MIC	> 64 µg/mL
Cc1ccnc2c1NC(=O)c1cccnc1N2C1CC1	Human immunodeficiency virus 1	viral replication	human PBMC	clinical isolate	IC90	242 nM
CC(C)CN(C[C@@H](O)[C@H](Cc1ccccc1)NC(=O)O[C@H]1CO[C@H]2OCC[C@H]21)S(=O)(=O)c1ccc(N)cc1	Human immunodeficiency virus 1	viral replication, inhibitor	MT2	–	IC50	1.6 nM
CC(C)Nc1cccnc1N1CCN(C(=O)c2cc3cc(NS(C)(=O)=O)ccc3[nH]2)CC1	Human immunodeficiency virus 1	viral replication, inhibitor	human PBMC	clinical isolate	IC90	57.6 nM
COC(=O)c1cc(-c2cccc(NC(=O)Nc3c(C)cccc3C)c2)on1	Mycolicibacterium fortuitum	microbial growth, broth dilution	ATCC6841	48 h	MIC	> 64 µg/mL
